“And” between values parts separate entries of the source, which are not always exact repeats. Equal values may be shown once.
Experiments:
Mus musculus [1] = assay: Number of survivors out of 6 ip-iv implanted L1210 leukemia mouse tested after 80 days at 30 mg/kg; format: functional
How it was run: (§1)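 Female BDF1 mice bearing ip-implanted leukemia: 10^5 cells for L1210, 10^6 cells for P388. Drug dissolved in saline, given iv for 5 consecutive days beginning 24 h post-implant. Six mice per dose. Survivors scored at 80 days; ILS % from mean survival time relative to controls.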

Mus musculus [2] = assay: Effect on ip implanted EAC by ip administration for 5 days at 10 mg/kg was measured as increase in mean life span; format: functional; settings: 120 h, route intraperitoneal
How it was run: (§2)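 Drug in 0.9% NaCl was given ip for 5 consecutive days from 24 h after inoculation. ILS % came from treated vs control mean survival time, followed for 80 days.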

Mus musculus [3] = assay: Inhibition of sc implanted syngeneic colon 38 carcinoma by ip administration at 20 mg/kg was on 1, 3, 5, 7, 9 days measured as inhibition ratio; format: functional; settings: route subcutaneous
How it was run: (§3)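 Tumor homogenate (70 mg) implanted into the axillary region of female BDF1 mice. Drug dissolved in 0.9% NaCl and diluted with saline just before use, then given ip on days 1, 3, 5, 7 and 9. Tumor length and width were measured by caliper on day 20 after inoculation and converted to estimated weight. Result reported as treated vs control tumor weight, T/C %.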

Mus musculus [4] = assay: Antitumor activity against ip implanted P388 leukemia in mouse after iv administration of 10 mg/kg for 5 days expressed as increase in mean life span; settings: 120 h
Mus musculus [5] = assay: Effect on ip implanted EAC by ip administration at 20 mg/kg was for 5 days measured as increase in mean life span; format: functional; settings: 120 h, route intraperitoneal; how it was run: as §2
Mus musculus [6] = assay: Effect on ip implanted EAC by ip administration for 5 days at 40 mg/kg was measured as increase in mean life span; format: functional; settings: 120 h, route intraperitoneal; how it was run: as §2
Mus musculus [7] = assay: Antitumor activity against ip implanted P388 leukemia in mouse after iv administration of 20 mg/kg for 5 days expressed as increase in mean life span; settings: 120 h
Mus musculus [8] = assay: Antitumor activity against ip implanted L1210 leukemia in mouse after ip administration of 1.25 mg/kg for 5 days expressed as increase in mean life span; format: functional; settings: 120 h, route intraperitoneal
How it was run: (§4)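 Drug was dissolved in 0.9% NaCl, diluted just before use and given ip once daily for 5 consecutive days, starting 24 h after transplant. ILS % = mean survival time of treated vs control mice, observed for 80 days.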

Mus musculus [9] = assay: Number of survivors out of 6 ip-ip implanted L1210 leukemia mouse tested after 80 days at 40 mg/kg; format: functional
How it was run: (§5)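 Female BDF1 mice implanted ip with ascitic fluid holding 10^5 L1210 cells. Saline-dissolved drug given ip daily on days 1-5, starting 24 h after implant. Six mice per dose group, followed 80 days. Survivors/total counted at day 80; ILS % from mean survival time vs controls.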

Mus musculus [10] = assay: Number of survivors out of 6 ip implanted P388 leukemia mouse tested after 80 days at 20 mg/kg; format: functional; settings: route intraperitoneal
How it was run: (§6)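 P388 leukemia, 10^6 ascitic cells implanted ip in female BDF1 mice. Drug in saline given ip for 5 consecutive days from 24 h after transplant. Groups of six per dose level. Survivors/total recorded at the 80-day end of observation; ILS % from treated/control mean survival time.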

Mus musculus [11] = assay: Antitumor activity against ip implanted L1210 leukemia in mouse after ip administration of 40 mg/kg for 5 days expressed as increase in mean life span; format: functional; settings: 120 h, route intraperitoneal; how it was run: as §4
Mus musculus [12] = assay: Inhibition of sc implanted syngeneic colon 38 carcinoma by ip administration at 30 mg/kg was on 1, 3, 5, 7, 9 days measured as inhibition ratio; format: functional; settings: route subcutaneous; how it was run: as §3
Mus musculus [13] = assay: Effect on ip implanted syngeneic B16 melanoma by ip administration of 20 mg/kg for 9 days measured as increase in mean life span; settings: 216 h
Mus musculus [14] = assay: Effect on ip implanted syngeneic B16 melanoma by ip administration for 9 days at 10 mg/kg was measured as increase in mean life span; settings: 216 h
Mus musculus [15] = assay: Effect on ip implanted sarcoma 180 by ip administration for 5 days at 80 mg/kg was measured as increase in mean life span; format: functional; settings: Sarcoma-180, ip, 120 h, route intraperitoneal
How it was run: (§7)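 Saline-dissolved drug was dosed ip daily for 5 consecutive days starting 24 h later. Readout was ILS % (mean survival time of treated vs control) over an 80-day observation.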

Mus musculus [16] = assay: Effect on ip implanted sarcoma 180 by ip administration for 5 days at 10 mg/kg was measured as increase in mean life span; format: functional; settings: Sarcoma-180, ip, 120 h, route intraperitoneal; how it was run: as §7
Mus musculus [17] = assay: Effect on ip implanted EAC by ip administration for 5 days at 5 mg/kg was measured as increase in mean life span; format: functional; settings: 120 h, route intraperitoneal; how it was run: as §2
Mus musculus [18] = assay: Number of survivors out of 6 ip implanted L1210 leukemia mouse, tested after 80 days at 30 mg/kg; format: functional; settings: route intraperitoneal; how it was run: as §5
Mus musculus [19] = assay: Number of survivors out of 6 ip-ip implanted EAC leukemia mouse tested after 80 days at 80 mg/kg; format: functional
How it was run: (§8)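 Drug dissolved and diluted in saline just before use, given ip for 5 consecutive days starting 24 h after implant. Six mice per dose. Survivors counted at 80 days; ILS % taken from mean survival time of treated vs control mice.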

Mus musculus [20] = assay: Effect on ip implanted sarcoma 180 by ip administration for 5 days at 40 mg/kg was measured as increase in mean life span; format: functional; settings: Sarcoma-180, ip, 120 h, route intraperitoneal; how it was run: as §7
Mus musculus [21] = assay: Inhibition of sc implanted syngeneic colon 38 carcinoma by ip administration at 40 mg/kg was on 1, 3, 5, 7, 9 days measured as inhibition ratio; format: functional; settings: route subcutaneous; how it was run: as §3
Mus musculus [22] = assay: Antitumor activity against ip implanted L1210 leukemia in mouse after ip administration of 10 mg/kg for 5 days expressed as increase in mean life span; format: functional; settings: Mus musculus, L1210, ip, 120 h, route intraperitoneal; how it was run: as §4
Mus musculus [23] = assay: Antitumor activity against ip implanted L1210 leukemia in mouse after ip administration of 30 mg/kg for 5 days expressed as increase in mean life span; format: functional; settings: Mus musculus, L1210, ip, 120 h, route intraperitoneal; how it was run: as §4
Mus musculus [24] = assay: Number of survivors out of 6 ip-iv implanted P388 leukemia mouse tested after 80 days at 20 mg/kg; format: functional; how it was run: as §1
Mus musculus [25] = assay: Number of survivors out of 6 ip implanted sarcoma 180 leukemia mouse tested after 80 days at 80 mg/kg; format: functional; settings: route intraperitoneal; how it was run: as §8
Mus musculus [26] = assay: Antitumor activity against ip implanted L1210 leukemia in mouse after ip administration of 20 mg/kg for 5 days expressed as increase in mean life span; format: functional; settings: 120 h, route intraperitoneal; how it was run: as §4
Mus musculus [27] = assay: Number of survivors out of 6 ip-ip implanted EAC leukemia mouse tested after 80 days at 40 mg/kg; format: functional; how it was run: as §8
Mus musculus [28] = assay: Number of survivors out of 6 ip implanted P388 leukemia mouse tested after 80 days at 40 mg/kg; format: functional; settings: route intraperitoneal; how it was run: as §6
Mus musculus [29] = assay: Effect on ip implanted EAC by ip administration for 5 days at 80 mg/kg was measured as increase in mean life span; format: functional; settings: 120 h, route intraperitoneal; how it was run: as §2
Mus musculus [30] = assay: Number of survivors out of 6 ip implanted sarcoma 180 leukemia mouse tested after 80 days at 40 mg/kg; format: functional; settings: route intraperitoneal; how it was run: as §8
Mus musculus [31] = assay: Number of survivors out of 6 ip-ip implanted EAC leukemia mouse tested after 80 days at 20 mg/kg; format: functional; how it was run: as §8
Mus musculus [32] = assay: Number of survivors out of 6 ip-ip implanted L1210 leukemia mouse tested after 80 days at 20 mg/kg; format: functional; how it was run: as §5
Mus musculus [33] = assay: Effect on ip implanted syngeneic B16 melanoma by ip administration for 9 days at 2.5 mg/kg was measured as increase in mean life span; settings: 216 h
Mus musculus [34] = assay: Number of survivors out of 6 ip implanted P388 leukemia mouse tested after 80 days at 10 mg/kg; format: functional; settings: route intraperitoneal; how it was run: as §6
Mus musculus [35] = assay: Inhibition of sc implanted syngeneic colon 38 carcinoma by ip administration at 50 mg/kg was on 1, 3, 5, 7, 9 days measured as inhibition ratio; format: functional; settings: route subcutaneous; how it was run: as §3
Mus musculus [36] = assay: Antitumor activity against ip implanted L1210 leukemia in mouse after iv administration of 30 mg/kg for 5 days expressed as increase in mean life span; settings: 120 h
Mus musculus [37] = assay: Number of survivors out of 6 ip implanted EAC leukemia mouse tested after 80 days at 10 mg/kg; format: functional; settings: route intraperitoneal; how it was run: as §8
Mus musculus [38] = assay: Antitumor activity against iv implanted L1210 leukemia in mouse after ip administration of 10 mg/kg for 5 days expressed as increase in mean life span; format: functional
Mus musculus [39] = assay: Antitumor activity against iv implanted L1210 leukemia in mouse after ip administration of 20 mg/kg for 5 days expressed as increase in mean life span; format: functional
Mus musculus [40] = assay: Antitumor activity against ip implanted L1210 leukemia in mouse after ip administration of 5 mg/kg for 5 days expressed as increase in mean life span; format: functional; settings: Mus musculus, L1210, ip, 120 h, route intraperitoneal; how it was run: as §4
Mus musculus [41] = assay: Effect on ip implanted sarcoma 180 by ip administration for 5 days at 20 mg/kg was measured as increase in mean life span; format: functional; settings: Sarcoma-180, ip, 120 h, route intraperitoneal; how it was run: as §7
Mus musculus [42] = assay: Effect on ip implanted syngeneic B16 melanoma by ip administration for 9 days at 5 mg/kg was measured as increase in mean life span; settings: 216 h
Mus musculus [43] = assay: Number of survivors out of 6 ip implanted L1210 leukemia mouse tested after 80 days at 60 mg/kg; format: functional; settings: route intraperitoneal; how it was run: as §5
Mus musculus [44] = assay: Antitumor activity against ip implanted L1210 leukemia in mouse after ip administration of 60 mg/kg for 5 days expressed as increase in mean life span; format: functional; settings: 120 h, route intraperitoneal; how it was run: as §4

In the case of `Cc1c2cc[n+]([C@@H]3OC[C@H](O)[C@H](O)[C@H]3O)cc2c(C)c2c1[nH]c1ccc(O)cc12.[Br-]`, the Cures (Mus musculus [1]) is reported as 2, the ILS at 10 mg/kg (Mus musculus [2]) is reported as > 297% and the “T/C @ 20mg/kg” value (Mus musculus [3]) is reported as 66%. For the same compound, the ILS at 10 mg/kg (Mus musculus [4]) was 83%, the ILS at 20 mg/kg (Mus musculus [5]) was > 338% and the ILS at 40 mg/kg (Mus musculus [6]) was > 518%. The ILS at 20 mg/kg (Mus musculus [7]) was > 394%, the ILS at 1.25 mg/kg (Mus musculus [8]) was 37% and the Cures (Mus musculus [9]) was 4. For the same compound, the Cures (Mus musculus [10]) was 3, the ILS at 40 mg/kg (Mus musculus [11]) was > 713% and the “T/C @ 30mg/kg” value (Mus musculus [12]) was 59%. The ILS at 20 mg/kg (Mus musculus [13]) was 60%, the ILS at 10 mg/kg (Mus musculus [14]) was 46% and the ILS at 80 mg/kg (Mus musculus [15]) was > 353%. It also gave an ILS at 10 mg/kg (Mus musculus [16]) of 117%, an ILS at 5 mg/kg (Mus musculus [17]) of 95% and a Cures (Mus musculus [18]) of 5. The Cures (Mus musculus [19]) was 5, the ILS at 40 mg/kg (Mus musculus [20]) was > 339% and the “T/C @ 40mg/kg” value (Mus musculus [21]) was 7%. The ILS at 10 mg/kg (Mus musculus [22]) was 113%, the ILS at 30 mg/kg (Mus musculus [23]) was > 860% and the Cures (Mus musculus [24]) was 2. The “Cures@ 80 mg/kg” value (Mus musculus [25]) was 2, the ILS at 20 mg/kg (Mus musculus [26]) was > 251% and the “Cures@ 40mg/kg” value (Mus musculus [27]) was 5. For the same compound, the Cures (Mus musculus [28]) was 6, the ILS at 80 mg/kg (Mus musculus [29]) was > 492% and the “Cures@ 40mg/kg” value (Mus musculus [30]) was 2. For the same compound, the “Cures@ 20mg/kg” value (Mus musculus [31]) was 1, the Cures (Mus musculus [32]) was 1 and the ILS at 2.5 mg/kg (Mus musculus [33]) was 38%. For the same compound, the Cures (Mus musculus [34]) was 1, the “T/C @ 50mg/kg” value (Mus musculus [35]) was 4% and the ILS at 30 mg/kg (Mus musculus [36]) was > 344%. For the same compound, the “Cures@ 10mg/kg” value (Mus musculus [37]) was 1, the ILS (Mus musculus [38]) was 82% and >214% and the ILS (Mus musculus [39]) was 198% and >549%. For the same compound, the ILS at 5 mg/kg (Mus musculus [40]) was 57%, the ILS at 20 mg/kg (Mus musculus [41]) was 282% and the ILS at 5 mg/kg (Mus musculus [42]) was 44%.
Work on `CC(=O)OC1C(C)OC([n+]2ccc3c(C)c4[nH]c5ccc(O)cc5c4c(C)c3c2)C(OC(C)=O)C1OC(C)=O.[Br-]` (centres undefined) yielded a Cures (Mus musculus [43]) of 0 and an ILS at 60 mg/kg (Mus musculus [44]) of 89%.
